Measured values gathered from unrelated publications.
Protocols differ between the studies behind these lines.
Target: Tyrosine-protein kinase Blk (BLK, Homo sapiens, UniProt P51451)

Structure (SMILES) | effect on | mode | method | tested at | endpoint | result
CN(C(=O)c1ccccc1)c1cc(N(C)c2ccc3c(c2)CCc2ccc(C(=O)NCCN4CCOCC4)cc2C3=O)ccc1F | cell-free assay |  | competition with immobilised ligand | 1 µM | remaining binding | 100%
Cc1ccc(C(=O)Nc2ccc(CN3CCN(C)CC3)c(C(F)(F)F)c2)cc1C#Cc1cnc2cccnn12 | enzyme activity |  |  | 23.5 nM | remaining activity | 1.2%
O=C1NC(=O)c2cc(Nc3ccc(F)cc3)c(Nc3ccc(F)cc3)cc21 | cell-free assay |  |  | 0.5 µM | remaining signal | 94.3%
O=C(Nc1cnn(-c2csc(C(=O)NC3COC3)c2)c1)Nc1c(F)cccc1Cl | enzyme activity | inhibitor |  | 5 µM | remaining activity | 96.1%
Cc1ccc(C(=O)NCc2ccsc2)cc1C#Cc1cn(C(C)C)c2ncnc(N)c12 | enzyme activity | inhibitor |  | 1 µM | activity vs control | 4%
CCOCCn1cc(C(=O)Nc2ccc(-n3nc(-c4cccnc4)cc3C(F)(F)F)cn2)ccc1=O | cell-free assay |  | competition with immobilised ligand | 1 µM | remaining binding | 89%
Cc1ccc(NC(=O)c2ccc(C)c(C(F)(F)F)c2)cc1C#Cc1nn(C2CCC(O)CC2)c2ncnc(N)c12 (centres unmarked) | cell-free assay |  |  | 10 µM | remaining signal | 0%
Cc1cnc(NC2CCOCC2)nc1-n1cnc(C(=O)NC(CN)c2cc(F)cc(Cl)c2)c1 (centres unmarked) | enzyme activity | inhibitor | radiometric | 1 µM | remaining activity | 112%
Cc1cc(NC(=O)c2cccc3cc(-c4cccc5[nH]nc(N)c45)ccc23)ccc1F | enzyme activity | inhibitor |  | 0.1 µM | activity vs control | 114%
O=C(O)[C@H]1[C@H](Cn2nnc3ccccc3c2=O)CC[C@@H]1C(=O)c1ccc(OCCC2CCOCC2)cc1 | cell-free assay |  | competition with immobilised ligand | 1 µM | remaining binding | 100%
COc1cc2ncnc(Nc3ccc(Oc4ccccc4)cc3C)c2cc1OC | enzyme activity | inhibitor |  | 1 µM | inhibition | 85%
CC(C)(C)c1nc(-c2cccc(NS(=O)(=O)c3c(F)cccc3F)c2F)c(-c2ccnc(N)n2)s1 | enzyme activity | inhibitor | radiometric | 1 µM | remaining activity | 29%
CC(C)CC(=O)N1CCc2nc(-c3ccc(Br)cc3)nc(N(C)Cc3ccccc3)c2C1 | cell-free assay |  | competition with immobilised ligand | 0.1 µM | remaining binding | 84%
COc1cc2ncnc(Nc3ccc(F)c(Cl)c3)c2cc1OCCCN1CCOCC1 | cell-free assay |  |  | 0.5 µM | remaining signal | 87.7%
Cc1nccc(COC(=O)N2C[C@@H]3[C@@H](CNC(=O)c4ccc5[nH]nnc5c4)[C@@H]3C2)n1 | cell-free assay |  | competition with immobilised ligand | 1 µM | remaining binding | 93%
N#CCCc1ccc2c(c1)-c1[nH]c3ccc([N+](=O)[O-])cc3c1CC(=O)N2 | cell-free assay |  |  | 0.5 µM | remaining signal | 78.8%
CCN(CC)c1ccc(C2=NNC(=O)CC2C)cc1[N+](=O)[O-] (centres unmarked) | enzyme activity | inhibitor |  | 10 µM | remaining activity | 110%
